Entries after “also recorded” stand apart in the source; their conditions may differ. Each block holds one molecule with its values, some of them ahead of it. Where no end group is shown, it is not given here.
Columns and labels:
MAS = assay: Filamin A phosphorylation in HEK-MAS cells; type: cell-based, human
In short: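 HEK293 cells with doxycycline-inducible (100 ng/mL) myc-tagged MAS were induced 24 h with or without MAS inverse agonist (10 μM), then serum-starved 2 h with inverse agonist or H-89 (10 μM each). They were then treated 1 h with MAS agonist (10 μM) plus H-89; uninduced cells served as controls. Lysates were Western-blotted for pS2152-FLNa, FLNa and GAPDH, and pFLNa/FLNa was given as fold over uninduced. Mean ± SEM, N = 3, unpaired t test.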

FLNa Ig21 [1] = biological target: T1, FLNa Ig21 (Homo sapiens, UniProt P21333); assay: Isothermal titration calorimetry; type: binding; conditions: FLNa Ig21, 25 mM sodium phosphate (pH 6.4), 30 °C
T1 sequence (P21333 2236-2329 limits assumed): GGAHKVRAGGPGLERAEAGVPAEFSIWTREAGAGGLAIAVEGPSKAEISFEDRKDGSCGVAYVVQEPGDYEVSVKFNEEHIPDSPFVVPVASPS

FLNa Ig21 [2] = biological target: T1, FLNa Ig21; assay: 15N HSQC NMR binding to FLNa Ig21; conditions: 15N-labeled Ig21, Bruker Avance 600 MHz, 30 °C; D3R peptide at 2-fold excess
FLNa Ig19 = assay: 15N HSQC NMR binding to FLNa Ig19; set-up: species or system human; conditions: 15N-labeled Ig19, Bruker Avance 600 MHz, 30 °C; 2-fold excess of peptide
[3] = biological target: Filamin A Ig21 (Homo sapiens) (UniProt P21333); conditions: cited from earlier work
Filamin A (Homo sapiens) = Filamin A (Homo sapiens) (UniProt P21333); conditions: cited from earlier work
Sequence of Filamin A (Homo sapiens) (P21333 2-2647): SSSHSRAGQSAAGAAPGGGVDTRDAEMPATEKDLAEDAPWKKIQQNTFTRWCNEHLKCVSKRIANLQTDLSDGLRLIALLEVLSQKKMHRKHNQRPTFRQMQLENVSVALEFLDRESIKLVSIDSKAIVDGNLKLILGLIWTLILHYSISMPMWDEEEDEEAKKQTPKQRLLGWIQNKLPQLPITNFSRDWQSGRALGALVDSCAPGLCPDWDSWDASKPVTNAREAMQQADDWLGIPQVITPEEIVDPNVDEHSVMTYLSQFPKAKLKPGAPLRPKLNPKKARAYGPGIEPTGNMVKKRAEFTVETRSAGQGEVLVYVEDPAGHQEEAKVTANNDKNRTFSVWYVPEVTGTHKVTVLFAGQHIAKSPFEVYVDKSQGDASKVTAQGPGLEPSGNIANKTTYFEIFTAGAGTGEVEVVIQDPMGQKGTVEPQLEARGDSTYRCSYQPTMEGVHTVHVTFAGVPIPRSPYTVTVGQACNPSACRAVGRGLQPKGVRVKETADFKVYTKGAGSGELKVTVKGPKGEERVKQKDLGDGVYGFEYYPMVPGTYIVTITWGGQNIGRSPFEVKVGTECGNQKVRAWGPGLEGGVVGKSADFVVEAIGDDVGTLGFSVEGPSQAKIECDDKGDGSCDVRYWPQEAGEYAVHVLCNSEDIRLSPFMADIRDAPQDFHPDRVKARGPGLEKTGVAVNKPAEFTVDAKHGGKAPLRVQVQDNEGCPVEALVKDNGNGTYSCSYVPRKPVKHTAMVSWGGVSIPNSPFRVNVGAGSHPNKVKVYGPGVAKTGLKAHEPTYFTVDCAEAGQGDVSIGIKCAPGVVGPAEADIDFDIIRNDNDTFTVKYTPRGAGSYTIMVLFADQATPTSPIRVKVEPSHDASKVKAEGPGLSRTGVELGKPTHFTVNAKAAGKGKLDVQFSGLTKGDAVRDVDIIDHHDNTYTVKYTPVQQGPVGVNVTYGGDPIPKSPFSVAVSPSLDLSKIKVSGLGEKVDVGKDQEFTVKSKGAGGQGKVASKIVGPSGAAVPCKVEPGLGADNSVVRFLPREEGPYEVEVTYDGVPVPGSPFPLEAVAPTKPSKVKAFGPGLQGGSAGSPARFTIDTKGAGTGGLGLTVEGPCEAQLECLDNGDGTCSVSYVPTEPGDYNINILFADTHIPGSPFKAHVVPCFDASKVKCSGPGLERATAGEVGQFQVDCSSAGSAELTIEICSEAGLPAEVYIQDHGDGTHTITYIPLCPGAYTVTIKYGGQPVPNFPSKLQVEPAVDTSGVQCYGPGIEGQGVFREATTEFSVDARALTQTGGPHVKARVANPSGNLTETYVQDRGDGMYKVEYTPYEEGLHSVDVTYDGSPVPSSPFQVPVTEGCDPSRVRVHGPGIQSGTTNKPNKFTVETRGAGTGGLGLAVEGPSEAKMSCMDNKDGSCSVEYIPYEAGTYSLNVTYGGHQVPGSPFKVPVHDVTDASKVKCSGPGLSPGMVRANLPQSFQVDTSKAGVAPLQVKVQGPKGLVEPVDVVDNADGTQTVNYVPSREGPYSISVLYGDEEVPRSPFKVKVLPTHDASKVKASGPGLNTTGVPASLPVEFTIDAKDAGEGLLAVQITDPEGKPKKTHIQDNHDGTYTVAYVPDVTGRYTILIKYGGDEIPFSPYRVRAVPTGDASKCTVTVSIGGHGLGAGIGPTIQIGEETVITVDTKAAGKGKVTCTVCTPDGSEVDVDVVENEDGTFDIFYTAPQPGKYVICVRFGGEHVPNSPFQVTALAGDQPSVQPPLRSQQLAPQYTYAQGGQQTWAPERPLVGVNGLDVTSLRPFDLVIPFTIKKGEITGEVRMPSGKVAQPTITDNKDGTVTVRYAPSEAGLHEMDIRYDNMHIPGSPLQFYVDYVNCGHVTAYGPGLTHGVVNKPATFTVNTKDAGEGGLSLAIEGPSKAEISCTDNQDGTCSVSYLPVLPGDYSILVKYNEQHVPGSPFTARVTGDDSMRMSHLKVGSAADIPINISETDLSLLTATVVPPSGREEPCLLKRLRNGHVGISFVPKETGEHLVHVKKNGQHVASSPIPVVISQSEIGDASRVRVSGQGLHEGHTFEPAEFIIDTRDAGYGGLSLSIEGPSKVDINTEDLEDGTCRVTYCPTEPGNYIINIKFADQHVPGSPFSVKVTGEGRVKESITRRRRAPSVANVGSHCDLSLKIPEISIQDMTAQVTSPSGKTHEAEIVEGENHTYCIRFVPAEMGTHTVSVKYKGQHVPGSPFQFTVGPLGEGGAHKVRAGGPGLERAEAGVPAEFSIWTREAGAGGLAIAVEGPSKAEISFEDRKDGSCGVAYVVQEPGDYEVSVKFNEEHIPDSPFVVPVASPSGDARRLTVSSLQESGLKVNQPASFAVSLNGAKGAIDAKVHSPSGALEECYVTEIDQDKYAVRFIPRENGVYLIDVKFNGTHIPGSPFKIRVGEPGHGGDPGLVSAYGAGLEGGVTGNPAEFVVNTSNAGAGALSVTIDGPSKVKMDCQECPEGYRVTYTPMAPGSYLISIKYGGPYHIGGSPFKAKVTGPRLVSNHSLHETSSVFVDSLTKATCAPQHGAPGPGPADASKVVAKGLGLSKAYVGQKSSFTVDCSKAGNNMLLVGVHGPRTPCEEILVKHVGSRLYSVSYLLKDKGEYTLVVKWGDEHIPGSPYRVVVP

FLNa = conditions: cited from earlier work
AT1R = assay: Filamin A phosphorylation in HEK-AT1R cells; type: cell-based, rat; conditions: serum starved 2 h, AngII 1 μM for 1 h, mean of N = 2
In short: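 HEK293 cells stably expressing HA-tagged rat AT1R were grown to 80–90% confluency and serum-starved 2 h. They were pretreated 30 min with vehicle or candesartan (10 μM), then given vehicle or AngII (1 μM) for 1 h. About 25 μg of M-PER lysate (protease and phosphatase inhibitors) was run on 4–12% SDS-PAGE. Blots were probed for pS2152-FLNa, FLNa and GAPDH by near-IR fluorescence. pFLNa/FLNa was expressed as fold over untreated; mean ± SEM, N = 2, unpaired t test.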

[4] = Peptide solubility in ITC buffer; type: physicochemical; conditions: 25 mM sodium phosphate (pH 6.4), 5 mM NaCl, 1 mM DTT
[5] = biological target: Human Filamin A immunoglobulin domain Ig21 (human); assay: ITC

Molecule: O=S(=O)(NCCNC/C=C/c1ccc(Br)cc1)c1cccc2cnccc12 [H-89]
inhibition of the increase in pFLNa in MAS-expressing cells (MAS; H-89 10 μM, Discussion statement): 60%

HSQC spectral changes / binding to FLNa Ig21 (FLNa Ig21 [2]): binds FLNa Ig19 and Ig21
HSQC spectral changes / binding to FLNa Ig19 (FLNa Ig19): binds FLNa Ig19 and Ig21
Molecule: VRKLSNGRLSTSLKLGPLQPRGV [D3R]
affinity for Ig21 by ITC (in words) (FLNa Ig21 [1]): could not be assessed accurately by ITC because of its lower affinity; also recorded: binds with a lower affinity

Molecule: β7 integrin C-terminal peptide Ct (from UniProt P26010)
Kd [3]: 40 µM

Molecule: C=CCCN1CCC2(CC1)CN(C(=O)c1c(F)cccc1F)c1ccc(Cl)cc12 [AR-inverse agonist]
FLNa phosphorylation induced by constitutive activity of MAS (MAS; 10 μM AR-inverse agonist during induction (24 h) and serum starvation (2 h), N = 3): abolished constitutive FLNa phosphorylation

Molecule: GPIbα (from UniProt P07359)
Kd (Filamin A (Homo sapiens)): 100 nM

Molecule: lysophosphatidic acid
level of FLNa phosphorylation (FLNa): increase the level of FLNa phosphorylation

Molecule: angiotensin II (DRVYIHPF; Angiotensin-2; UniProt P01019 25-32, looked up) [AngII]
filamin phosphorylation, increase (pFLNa/FLNa) (AT1R): 5 fold

Molecule: KGHTFRSSLSVRLLKFSR [α1D-AR]
solubility of peptide (in words) [4]: limited

Kd [5]: 800 nM
Molecule: LGKKFKRYFLQLLKYIPPKA [AT1R filamin binding motif (FBM) peptide]

Kd [5]: 300 nM
Molecule: KKKRFKESLKVVLTRAFK [MAS filamin binding motif (FBM) peptide]

Kd [5]: 800 nM
Molecule: KGHTFRSSLSVRLLKFSR [α1D-adrenoreceptor (α1D-AR) filamin binding motif (FBM) peptide]
